Laboratory results taken from PMC11905928 (Cell reports. Physical science, 2024).
Values after ≈ are worked out from the molar mass of the structure shown. Structures can show the parent of a compound that is named as a salt. Where two headings read alike, the source gives them in different places. Values belong to the molecule of their own block, whether it stands above or below them.

What was measured:
[1] = target: Aβ19–20 (FF) dimerization (Homo sapiens, UniProt P05067); test: biochemical; details: for IC50: Hill equation, FJ, 200 mM KCl
[2] = Solubility; type: physicochemical
[3] = target: Aβ1–42 aggregation (Homo sapiens, UniProt P05067); test: Thioflavin T; type: biochemical; details: for normalized fluorescent intensity with respect to positive control Aβ1–42+ThT: Aβ1–42 preincubated 24 h
[4] = system: neuroblastoma SH-SY5Y cells; test: MTT cell viability, Aβ1–42 treated neuroblastoma cells; type: cell-based; details: 10 μM Aβ1–42, Figure S32
[5] = system: human microglia cells (C20 cell line); test: MTT cell viability, protection against Aβ1–42 induced toxicity; type: cell-based; details: 48 h; for viability: C20, Aβ1–42 500 nM; for viability at 0.5 µM: Homo sapiens, Microglia
[6] = system: C20 cells; test: MTT cell viability, compound by itself; type: cell-based, human
Summary of the method: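 MTT assay on human microglial C20 cells, run by dose and also by incubation time at 1 uM of test compound. At least three independent experiments, each with 10 technical replicates; error bars are SDs.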

Chain of Aβ1–42 aggregation (P05067 672-713): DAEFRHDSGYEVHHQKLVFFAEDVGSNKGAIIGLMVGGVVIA

SMILES: O=C(O[C@@H]1Cc2c(O)cc(O)cc2O[C@@H]1c1cc(O)c(O)c(O)c1)c1cc(O)c(O)c(O)c1 [Epigallocatechin gallate (EGCG), epigallocatechin gallate]
- IC50 ([1]; read-out: IC50 on the FF-dimerization): 26.3 µM

SMILES: Cc1c2ccncc2c(C)c2c1[nH]c1ccccc12 [Ellipticine]
- solubility ([2]; aqueous buffer): ≤ 200 µM
- solubility ([2]; methanol-water (16:84 v/v), aqueous with cosolvent or surfactant or cyclodextrin): 1200 µM (≈ 296 µg/mL)
- effect on the FF-dimerization (in words) ([1]; single-molecule screening of NIH library): concentration-dependent promotion effect
- normalized fluorescent intensity with respect to positive control Aβ1–42+ThT ([3]; 0.2 μM compound, ThT 3.75 μM): 106%
- normalized fluorescent intensity with respect to positive control Aβ1–42+ThT ([3]; 0.5 μM compound, ThT 3.75 μM): 112%
- effect on Aβ1–42 aggregation (in words) ([3]; concentration >1 μM): inhibition effect
- effect on Aβ1–42 aggregation (in words) ([3]; low-concentration range ≤0.5 μM): stimulator
- effect on cells treated with Aβ1–42 (in words) [4]: protective effects
- viability ([5]; compound 0.05 μM): 65% ± 3%
- viability ([5]; compound 0.1 μM): 64% ± 4%
- viability at 0.5 µM [5]: 61%
- C20 cell viability at high concentrations (in words) ([6]; high-concentration range such as 5 μM, Figure S31): significantly influenced

SMILES: COc1cccc2c1C(=O)c1c(O)c3c(c(O)c1C2=O)C[C@@](O)(C(C)=O)C[C@@H]3O[C@H]1C[C@H](N)[C@H](O)[C@H](C)O1 [Daunorubicin hydrochloride, reference compound]
- IC50 ([1]; IC50 on the FF-dimerization): 3.5 µM
- effect on Aβ1–42 aggregation (in words) ([3]; after 24-h incubation, ThT 3.75 μM): inhibitory effects
- toxicity of the compound by itself (in words) ([6]; C20 cells): showed a toxicity effect by itself

SMILES: CN(C)[C@@H]1C(O)=C(C(N)=O)C(=O)[C@@]2(O)C(O)=C3C(=O)c4c(O)cccc4[C@@](C)(O)[C@H]3C[C@@H]12 [Tetracycline, tetracycline]
- IC50 ([1]; IC50 on the FF-dimerization): 77.6 µM

Now from value to molecule, other results behind:

- IC50 ([1]; IC50 on the FF-dimerization): 107 µM
SMILES: C[C@H](Cc1ccc(O)c(O)c1)[C@@H](C)Cc1ccc(O)c(O)c1 [Nordihydroguaiaretic acid (NDGA), nordihydroguaiaretic acid]

- IC50 ([1]; IC50 on the FF-dimerization): 13.1 µM
SMILES: O=C(/C=C/c1ccc(O)c(O)c1)O[C@H](Cc1ccc(O)c(O)c1)C(=O)O [Rosmarinic acid (RA), rosmarinic acid, reference compound]
- viability ([5]; compound 1 μM): 66% ± 2%
- viability ([5]; compound 5 μM): 69% ± 2%
- viability at 0.5 µM [5]: 67%

- effect on the FF-dimerization (in words) [1]: strong inhibition effect
SMILES: COc1cc(/C=C/C(=O)CC(=O)/C=C/c2ccc(O)c(OC)c2)ccc1O [curcumin]
